The source made the active and inactive calls. The rule behind the calls is not given here.
What was measured:
[1] = Drug extrusion in human CD3 positive cells assessed as change in mean fluorescence intensity at 5 x 10^-8 M preincubated for 20 mins followed by growth in photosensitizer-free media for 30 mins by flow cytometric analysis relative to control; format: cell-based; conditions: 0.5 h, 0.05 µM
[2] = Drug extrusion in human CD4 positive cells assessed as change in mean fluorescence intensity at 5 x 10^-8 M preincubated for 20 mins followed by growth in photosensitizer-free media for 30 mins by flow cytometric analysis relative to control; format: cell-based; conditions: 0.5 h, 0.05 µM
[3] = Drug extrusion in human CD8 positive cells assessed as change in mean fluorescence intensity at 5 x 10^-8 M preincubated for 20 mins followed by growth in photosensitizer-free media for 30 mins by flow cytometric analysis relative to control; format: cell-based; conditions: 0.5 h, 0.05 µM
[4] = Drug extrusion in SEB-stimulated human CD25 positive cells assessed as change in mean fluorescence intensity at 5 x 10^-8 M preincubated for 20 mins followed by growth in photosensitizer-free media for 30 mins by flow cytometric analysis relative to control; conditions: 0.5 h, 0.05 µM
[5] = Drug extrusion in SEB-stimulated human CD25 negative cells assessed as change in mean fluorescence intensity at 5 x 10^-8 M preincubated for 20 mins followed by growth in photosensitizer-free media for 30 mins by flow cytometric analysis relative to control; conditions: 0.5 h, 0.05 µM
[6] = Drug uptake in SEB-stimulated human CD25 positive cells assessed as mean fluorescence intensity at 5 x 10^-8 M preincubated for 20 mins followed by growth in photosensitizer-free media for 30 mins by flow cytometric analysis relative to control; conditions: 0.5 h, 0.05 µM
[7] = Drug uptake in SEB-stimulated human CD25 negative cells assessed as mean fluorescence intensity at 5 x 10^-8 M preincubated for 20 mins followed by growth in photosensitizer-free media for 30 mins by flow cytometric analysis relative to control; conditions: 0.5 h, 0.05 µM
HuT78 [8] = assay: (§1) Phototoxicity in GFP expressing human HUT78 cells co-cultured with human PBMC cells assessed as cell survival at 7.5 x 10^-8 M preincubated 20 mins in photosensitizer media followed by growth in photosensitizer-free media for 30 mins measured 18 hrs after exposure to 5 J/cm2 irradiation by FACS analysis; format: functional; conditions: HuT78, light or radiation study, read-out: Survival
Outline: (§2)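 Non-stimulated PBMCs from healthy donors (Ficoll-separated) were mixed 5:1 with GFP-transfected, sorted (>98%) HUT-78 cells. Cells took up 7.5×10^-8 M photosensitizer for 20 min, then spent 30 min in dye-free medium. They were exposed to 5 J cm^-2 light (600 nm LED) with rotation at 180 rpm. Survival was gated by FACS (GFP, CD3, CD4, CD8) 18 h later versus non-irradiated controls. Triplicate; mean ± SEM.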

[9] = as §1, with “Phototoxicity human CD3 positive cells co-cultured with” for “Phototoxicity in”, “HUT78” for “HUT78 cells co-cultured with human PBMC”; format: cell-based; conditions: read-out: Survival; outline: as §2
[10] = as §1, with “Phototoxicity human CD4 positive cells co-cultured with” for “Phototoxicity in”, “HUT78” for “HUT78 cells co-cultured with human PBMC”; format: cell-based; conditions: read-out: Survival; outline: as §2
[11] = as §1, with “Phototoxicity human CD8 positive cells co-cultured with” for “Phototoxicity in”, “HUT78” for “HUT78 cells co-cultured with human PBMC”; format: cell-based; conditions: read-out: Survival; outline: as §2
HuT78 [12] = assay: Drug uptake in GFP expressing human HUT78 cells co-cultured with non-stimulated human PBMC cells assessed as change in mean fluorescence intensity at 7.5 x 10^-8 M after 20 mins followed by growth in photosensitizer-free media for 30 mins by flow cytometric analysis relative to control; format: cell-based; conditions: hut78, 0.5 h, 0.075 µM
[13] = Drug extrusion in SEB-stimulated human CD25 positive cells assessed as mean fluorescence intensity at 5 x 10^-8 M preincubated for 20 mins followed by growth in photosensitizer-free media for 30 mins by flow cytometric analysis relative to control; conditions: 0.5 h, 0.05 µM
[14] = Drug extrusion in SEB-stimulated human CD25 negative cells assessed as mean fluorescence intensity at 5 x 10^-8 M preincubated for 20 mins followed by growth in photosensitizer-free media for 30 mins by flow cytometric analysis relative to control; conditions: 0.5 h, 0.05 µM
[15] = N-octanol/water partition coefficient, logP of the compound at 23 degC after 1 hr by HPLC based shake flask method; format: physicochemical
Outline: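 Shake-flask method using 1-octanol: 3–5 min of mixing, then 1 h settling. Equilibration and measurement were at 23 °C, in triplicate.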

ABCB1 [16] = assay: Permeability from apical to basolateral side in dog MDCK2-MDR1 cells expressing ABCB1 at 5 uM after 30 mins in presence of compound 15 by LC-MS/MS analysis; format: ADME, cell-based, Canis lupus familiaris, MDCK-II; conditions: MDCK-MDR1, with compound 15 (concentration not stated), read-out: permeability
Outline: (§3)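 MDR1-transfected MDCKII cells (passage 16–42) were seeded at 50,000 cells cm^-2 on Transwell filters and used on day 6. Monolayers were rinsed in DPBS with 10^-2 M HEPES, pH 7.4, at 37 °C. They were preincubated 30 min in 4.3 mg/mL BSA/DPBSH with or without 5×10^-6 M P-gp inhibitor. 5 μM dye was added apically or basolaterally and samples taken after 1 h at 37 °C with nutation. Quantitation was by LC-MS/MS; P_passive is the mean of P_AB and P_BA under full inhibition. Mean ± SD.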

ABCB1 [17] = assay: Permeability from apical to basolateral side in dog MDCK2-MDR1 cells expressing ABCB1 at 5 uM after 30 mins in absence of compound 15 by LC-MS/MS analysis; format: ADME, cell-based, Canis lupus familiaris, MDCK-II; conditions: MDCK-MDR1, read-out: permeability; outline: as §3
ABCB1 [18] = assay: Permeability from basolateral to apical side in dog MDCK2-MDR1 cells expressing ABCB1 at 5 uM after 30 mins in presence of compound 15 by LC-MS/MS analysis; format: ADME, cell-based, Canis lupus familiaris, MDCK-II; conditions: MDCK-MDR1, with compound 15 (concentration not stated), read-out: permeability; outline: as §3
ABCB1 [19] = assay: Permeability from basolateral to apical side in dog MDCK2-MDR1 cells expressing ABCB1 at 5 uM after 30 mins in absence of compound 15 by LC-MS/MS analysis; format: ADME, cell-based, Canis lupus familiaris, MDCK-II; conditions: MDCK-MDR1, read-out: permeability; outline: as §3
ABCB1 [20] = assay: Passive permeability in dog MDCK2-MDR1 cells expressing ABCB1 at 5 uM after 30 mins in presence of compound 15 by LC-MS/MS analysis; format: ADME, cell-based, Canis lupus familiaris, MDCK-II; conditions: MDCK-MDR1, with compound 15 (concentration not stated), read-out: permeability; outline: as §3
HuT78 [21] = conditions: human, hut78, 0.5 h, 0.075 µM
HuT78 [22] = conditions: human, hut78, 0.5 h, 0.075 µM; remark: listed apart in the source
HuT78 [23] = assay: Phototoxicity against human HUT78 cells assessed as reduction in cell viability preincubated for 1 hr in dark before exposure to 1 J/cm2 irradiation after 48 hrs by MTT assay; format: functional, cell-based
Outline: (§4)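 HUT-78 cells in RPMI 1640 with 10% FBS, 1% HEPES and 1% penicillin-streptomycin were plated at 7.5×10^4 per well and grown 24 h. Dye was added to final 5×10^-8 to 5×10^-7 M, then 1 h in the dark. Plates were kept dark or irradiated with a 633 ± 2 nm dye laser at ~3.2 mW cm^-2 to 0.5, 1.0 or 2.0 J cm^-2. Medium was replaced, 48 h at 37 °C, then MTT read at 570 nm. Triplicate runs; EC50/LD50 by sigmoidal variable-slope fit.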

[24] = Dark toxicity against human HUT78 cells assessed as reduction in cell viability preincubated for 1 hr in dark after 48 hrs by MTT assay; format: cell-based; conditions: read-out: LD50; outline: as §4
HuT78 [25] = assay: Phototoxicity against human HUT78 cells assessed as reduction in cell viability preincubated for 1 hr in dark at 5 x 10^-8M before exposure to 0.5 to 2 J/cm2 irradiation after 48 hrs by MTT assay; format: functional, cell-based; outline: as §4
[26] = Drug uptake in human HUT78 cell mitochondria by MTG-based bright field microscopic analysis; format: ADME
Outline: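 HUT-78 cells (5×10^5 in 0.5 mL medium) were incubated 15 min with 2×10^-7 M dye together with 5×10^-7 M MitoTracker Green. They were centrifuged and analysed by ImageStream imaging flow cytometry, with MTG excited at 488 nm (480–560 nm channel) and dye excited at 561 nm (642–745 nm channel). Colocalisation was given as the bright detail similarity score, mean ± SD over cells.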

| Compound | Activity [1] | Activity [2] | Activity [3] | Activity [4] | Activity [5] | Flu intensity [6] | Flu intensity [7] | viability at 0.075 µM (HuT78 [8]) | viability at 18 h, 0.075 µM [9] | Activity (HuT78 [12]) | Flu intensity [13] | Flu intensity [14] | logP [15] | Papp A→B at 0.5 h, 5 µM (ABCB1 [16]) | Papp A→B at 0.5 h, 5 µM (ABCB1 [17]) | Papp B→A at 0.5 h, 5 µM (ABCB1 [18]) | Papp B→A at 0.5 h, 5 µM (ABCB1 [19]) | Papp at 0.5 h, 5 µM (ABCB1 [20]) | Flu intensity (HuT78 [21]) | Flu intensity (HuT78 [22]) | further results |
| --- | --- | --- | --- | --- | --- | --- | --- | --- | --- | --- | --- | --- | --- | --- | --- | --- | --- | --- | --- | --- | --- |
| CN1CCC(C)(C)c2cc3c(cc21)[Se]c1cc2c(cc1=C3c1ccc(C(=O)N3CCCCC3)s1)C(C)(C)CC[N+]=2C.[Cl-] | 51.3% | 53.3% | 76.2% | 33.5% | 58% | 10900 a.u. | 2500 a.u. | 2.4% | 7.2% | 43.1% | 7300 a.u. | 1100 a.u. | 3.42 | 0.051 ×10⁻⁶ cm/s | 0.18 ×10⁻⁶ cm/s | 0.4 ×10⁻⁶ cm/s | 6.5 ×10⁻⁶ cm/s | 0.2 ×10⁻⁶ cm/s | 9130 a.u. | 6240 a.u. | viability at 18 h, 0.075 µM [10]: 1.1%; viability at 18 h, 0.075 µM [11]: 42.4% |
| C[N+]1=c2cc3c(cc2C(C)(C)CC1)=C(c1ccc(C(=S)N2CCCCC2)s1)c1cc2c4c(c1[Se]3)CCCN4CCC2.[Cl-] | 36.8% | 37.7% | 51% | 22% | 32.9% | 43300 a.u. | 14100 a.u. | 0.7% | 0.4% | 28.2% | 33800 a.u. | 9500 a.u. | 3.78 | 0.046 ×10⁻⁶ cm/s | 0.044 ×10⁻⁶ cm/s | 0.032 ×10⁻⁶ cm/s | 0.88 ×10⁻⁶ cm/s | < 0.1 ×10⁻⁶ cm/s | 42000 a.u. | 36000 a.u. | – |
| O=C(c1ccc(C2=c3cc4c5c(c3[Se]c3c2cc2c6c3CCCN6CCC2)CCC[N+]=5CCC4)s1)N1CCCCC1.[Cl-] | 54.6% | 59.1% | 69% | 39.9% | 59.8% | 7510 a.u. | 1450 a.u. | 3.9% | 62.1% | 55.7% | 4500 a.u. | 580 a.u. | – | 0.024 ×10⁻⁶ cm/s | 0.21 ×10⁻⁶ cm/s | 0.48 ×10⁻⁶ cm/s | 7.8 ×10⁻⁶ cm/s | 0.2 ×10⁻⁶ cm/s | 6800 a.u. | 4500 a.u. | Activity (HuT78 [23]): Dose-dependent effect; EC50 (HuT78 [23]; HuT78, light or radiation study): 70 nM; CC50 at 48 h [24]: 730 nM; viability at 18 h, 0.075 µM [10]: 63.3%; viability at 18 h, 0.075 µM [11]: 78%; Activity (HuT78 [25]): Active; Drug uptake [26]: Active |
| C[N+]1=c2cc3c(cc2C(C)(C)CC1)=C(c1ccc(C(=O)N2CCCCC2)s1)c1cc2c4c(c1[Se]3)CCCN4CCC2.[Cl-] | 52.7% | 54.1% | 79.6% | 37% | 58.6% | 33800 a.u. | 9300 a.u. | 1.24% | 4.8% | 47.1% | 25000 a.u. | 3900 a.u. | 3.51 | 0.018 ×10⁻⁶ cm/s | 0.14 ×10⁻⁶ cm/s | 0.28 ×10⁻⁶ cm/s | 6.6 ×10⁻⁶ cm/s | 0.1 ×10⁻⁶ cm/s | 33200 a.u. | 20000 a.u. | viability at 18 h, 0.075 µM [10]: 0.37%; viability at 18 h, 0.075 µM [11]: 24.5% |
| CN1CCC(C)(C)c2cc3c(cc21)[Se]c1cc2c(cc1=C3c1ccc(C(=S)N3CCCCC3)s1)C(C)(C)CC[N+]=2C.[Cl-] | 40.1% | 42.8% | 57.5% | 16.4% | 30.7% | 14500 a.u. | 5400 a.u. | 5.6% | 1.5% | 34.6% | 12100 a.u. | 3700 a.u. | 3.7 | 0.051 ×10⁻⁶ cm/s | 0.15 ×10⁻⁶ cm/s | 0.013 ×10⁻⁶ cm/s | 0.63 ×10⁻⁶ cm/s | < 0.1 ×10⁻⁶ cm/s | 13800 a.u. | 11700 a.u. | – |
| CN1CCC(C)(C)c2cc3c(-c4ccc(C(=S)N5CCCCC5)s4)c4ccc(=[N+](C)C)cc-4[se]c3cc21.[Cl-] | – | – | – | – | – | 45800 a.u. | 10500 a.u. | – | – | – | 32200 a.u. | 4800 a.u. | – | – | – | – | – | – | 39300 a.u. | 37600 a.u. | Drug uptake [26]: Active |
| CN1CCC(C)(C)c2cc3c(-c4ccc(C(=O)N5CCCCC5)s4)c4ccc(=[N+](C)C)cc-4[se]c3cc21.[Cl-] | – | – | – | – | – | 5390 a.u. | 900 a.u. | – | – | – | 3110 a.u. | 270 a.u. | – | – | – | – | – | – | 15300 a.u. | 5270 a.u. | Drug uptake [26]: Active |
